The nature of test [1]: inhibitors of TNFa-induced NFkB p65 translocation, primary screen, imaging, HUVEC, MLSMR starter and 10KST1 sets (AID 438;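 active = inhibition above 20% together with a positive visual image hit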;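 note: compound added about 3h40 before a 20 min TNFalpha stimulation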;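 for inhibition: signal is the nuclear over cytoplasmic p65 intensity ratio per well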). To be noted: HUVEC TNFa-induced p65 nuclear translocation; cell count: measured here: nuclei count (cytotoxicity indicator), at 2.08 µM; inhibition: at 2 µM, stronger effect = higher value, 0% TNFa-plus-vehicle, 100% no-TNFa wells.
Test [2] can be described thus: inhibitors of mutant huntingtin aggregation, primary screen, imaging, exon1htt(103Q)mCFP cells, high-content imaging (AID 483;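 active = visual image review flags a hit and inhibition of aggregation exceeds 20%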;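 note: compound exposure lasted 3 days before fixation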;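 for nuclei count: percent of the per-plate median nuclei count of sample wells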). To be noted: exon1htt(103Q)mCFP cell line, aggregate imaging, at 2 µM; inhibition of aggregation: stronger effect = higher value; nuclei count: measured here: cell count, toxicity.
Test [3] in a line: inhibitors of E-selectin induction by TNFa, primary screen, imaging, HUVEC, immunofluorescence, MLSMR starter and 10KST1 sets (AID 487;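 active = visually confirmed hit in the image check and inhibition above 20%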;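 for inhibition: signal is fraction of cell area covered by stained E-selectin grains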;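 for nuclei count: 100% = median nuclei count of all wells on the same plate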). To be noted: HUVEC TNFalpha-induced E-selectin immunofluorescence imaging, at 2 µM; inhibition: stronger effect = higher value; nuclei count: measured here: cell number, toxicity.
Test [4] has as its target Voltage-gated potassium channel subunit beta-2 (Rattus norvegicus) (UniProt P62483). Put plainly: KvBeta enzyme negative modulators, primary screen, biochemical, NADPH fluorescence (AID 622;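 active = fluorescence slope higher than the sample average by over 3 SD, cut at about -0.22 in these data, passing the limit was not always enough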;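 note: slope of raw intensity against log time taken from 70 to 1610 s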). To be noted: recombinant KvBeta, 4-cyanobenzaldehyde reduction, at 10 µM, stronger effect = higher value.
For test [5] the target is unchanged. The experiment in a line: KvBeta positive modulators, primary screen, biochemical, NADPH fluorescence (AID 623;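 active = NADPH fluorescence slope more negative than the mean of all samples by about 3 SD, 99.7% confidence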;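 note: fluorescence intensity change per second fitted from 20 to 320 s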). To be noted: Recombinant KvBeta, NADPH fluorescence decrease slope, 10 min; at 10 µM; stronger effect = lower value.
In test [6] the target is Muscarinic acetylcholine receptor M4 (Homo sapiens) (UniProt P08173). The experiment in a line: compounds altering M4/GIRK thallium flux, either direction, primary screen, M4 allosteric agonist project, cell-based, HEK293 M4/GIRK, BTC-AM (AID 625;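 active = fluorescence slope after compound addition differing from the mean of all tested samples at 99.7% confidence, mostly higher but some lower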;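 note: thallium influx through GIRK channels coupled to M4 in HEK293 cells with BTC-AM dye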). To be noted: at 10 µM, actives lie on both sides. The method, boiled down: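 Material: M4/GIRK1/GIRK2 stable HEK293 cell line. Medium: pH 7.3 thallium assay buffer. Dosing: single compound concentration, 10 µM final. Schedule: 1 h dye loading, 2 min kinetic read. Measured by: kinetic fluorescence with BTC-AM dye. Read-out: post-addition slope, 15–24 s, of baseline-normalized fluorescence. Benchmarks: carbachol and DMSO controls.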
Sequence of Muscarinic acetylcholine receptor M4 (Homo sapiens) (P08173 whole entry, looked up): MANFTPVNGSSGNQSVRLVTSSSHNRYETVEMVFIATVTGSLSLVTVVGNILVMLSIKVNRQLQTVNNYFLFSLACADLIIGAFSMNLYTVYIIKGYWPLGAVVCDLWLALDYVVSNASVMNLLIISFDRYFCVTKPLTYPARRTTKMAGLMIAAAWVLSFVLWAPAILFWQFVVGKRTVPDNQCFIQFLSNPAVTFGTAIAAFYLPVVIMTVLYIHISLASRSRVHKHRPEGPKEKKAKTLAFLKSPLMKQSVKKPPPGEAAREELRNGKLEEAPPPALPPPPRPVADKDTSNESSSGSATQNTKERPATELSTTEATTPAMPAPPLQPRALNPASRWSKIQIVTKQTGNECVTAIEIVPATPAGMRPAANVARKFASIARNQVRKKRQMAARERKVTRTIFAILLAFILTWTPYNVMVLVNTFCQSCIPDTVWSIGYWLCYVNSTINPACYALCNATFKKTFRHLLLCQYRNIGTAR

Test [7] in a line: inhibitors of Sendai virus-induced IRF3 signaling, primary screen, TLR/RLR signaling modifier project, cell-based, Sendai virus stimulus, luciferase, 10K MLSCN set (AID 602276;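 active = inhibition at or above 50% at 10 µM; inactive = inhibition below 50%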;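 note: firefly luciferase from ISG56 promoter only with Renilla not read in this screen; 0% = Sendai virus plus DMSO and 100% = medium plus DMSO without virus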). To be noted: HEK293 RL24 IRF3 luciferase reporter, at 10 µM, stronger effect = higher value. In general terms: Reporter assays use an easily measured gene product as a stand-in for the process of interest.
The nature of test [8]: inhibitors of poly I:C-induced TLR3 signaling, primary screen, cell-based, poly I:C stimulus, luciferase, 10K MLSCN set (AID 602277). To be noted: HEK293-TLR3 RL24 IRF3 luciferase reporter, at 10 µM, stronger effect = higher value.

As usually defined, the inhibition is the drop in the measured response relative to a control, in per cent.

Calls of active or inactive are those of the source.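 Rule for the calls, unless noted: active = inhibition of the reporter signal at or above 50%; inactive = inhibition below 50%.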

Sequence of Voltage-gated potassium channel subunit beta-2 (Rattus norvegicus) (P62483 whole entry, looked up): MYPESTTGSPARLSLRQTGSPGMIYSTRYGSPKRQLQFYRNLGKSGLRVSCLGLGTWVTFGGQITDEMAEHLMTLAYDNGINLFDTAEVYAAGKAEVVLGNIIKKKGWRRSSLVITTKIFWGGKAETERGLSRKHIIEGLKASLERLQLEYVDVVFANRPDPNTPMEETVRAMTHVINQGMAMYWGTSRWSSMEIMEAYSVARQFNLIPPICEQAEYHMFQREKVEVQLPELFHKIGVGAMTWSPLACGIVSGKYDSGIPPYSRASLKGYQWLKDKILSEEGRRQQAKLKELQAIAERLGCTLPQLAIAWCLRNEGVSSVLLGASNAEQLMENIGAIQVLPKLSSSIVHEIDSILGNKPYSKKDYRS

For `CC(C)N(C=O)C1(C(=O)NC2CCCCC2)CCCCC1`, the cell count in test [1] was 584. Besides, the inhibition in test [1] was -6.3% (inactive); in test [3] it was -9.4% (inactive); in test [7] it was 10.2% (inactive); in test [8] it was 13.5% (inactive). For the same compound, in test [2], the inhibition of aggregation is 15.2% (inactive). Besides, the nuclei count was 114% in test [2] and 113% in test [3]. For the same compound, the figures for the fluorescence slope in test [4] and in test [6] were -0.551 (inactive) and 0.00567 (inactive), respectively. Besides, the NADPH fluorescence slope in test [5] is -4.6e-06 (inactive).
Consider `CCOC(=O)C1CCN(C(=O)C2CCN(S(=O)(=O)c3cc(Cl)ccc3Cl)CC2)CC1`, for which the cell count in test [1] was 738. Besides, the inhibition is -4.9% (inactive) in test [1], 4.5% (inactive) in test [3], 16% (inactive) in test [7] and 9.65% (inactive) in test [8]. Further, the inhibition of aggregation in test [2] is 14.8% (inactive). Further, the nuclei count in test [2] was 91.3%; in test [3], 96.7%. Besides, the fluorescence slope in test [4] is -0.542 (inactive); in test [6] it was 0.00485 (inactive). In addition, in test [5], the NADPH fluorescence slope is 2.5e-05 (inactive).
On to `COc1cc(S(=O)(=O)NC2CCCCC2)ccc1Cl`, for which the cell count in test [1] turned out to be 405. Further, the inhibition was 7.6% (inactive) in test [1], 3.8% (inactive) in test [3], 16.6% (inactive) in test [7] and 31.9% (inactive) in test [8]. In addition, in test [2], the inhibition of aggregation was 4.9% (inactive). The figures for the nuclei count in test [2] and in test [3] were 89% and 94.9%, respectively. For the same compound, the fluorescence slope is -0.417 (inactive) in test [4] and 0.00482 (inactive) in test [6]. In test [5], the NADPH fluorescence slope is 4.1e-05 (inactive).
Turning to `O=C(O)c1ccc(-n2nc(C(F)(F)F)c3c2-c2ccoc2CC3)cc1`, the cell count in test [1] stood at 609. Also, the inhibition was -5.9% (inactive) in test [1], -24.4% (inactive) in test [3], 3.92% (inactive) in test [7] and -5.27% (inactive) in test [8]. Moreover, in test [2], the inhibition of aggregation was 5.8% (inactive). Further, the nuclei count came out at 96.1% in test [2] and 90.9% in test [3]. The fluorescence slope in test [4] is -0.492 (inactive); in test [6], 0.00488 (inactive). Also, in test [5], the NADPH fluorescence slope is 2.6e-05 (inactive).
Regarding `CCOc1ccccc1N1CCN(S(=O)(=O)c2cccc3nsnc23)CC1`, the cell count in test [1] came to 453. The inhibition in test [1] is 3.9% (inactive); in test [3] it was -6.6% (inactive); in test [7] it was 22.8% (inactive); in test [8] it was 18.5% (inactive). Also, in test [2], the inhibition of aggregation is -10.4% (inactive). Also, the nuclei count in test [2] was determined as 94%; in test [3], 106%. The fluorescence slope in test [4] was -0.472 (inactive); in test [6], 0.00356 (inactive). The NADPH fluorescence slope in test [5] was 2.9e-06 (inactive).
As for `CCS(=O)(=O)N1CCC(C(=O)N2CCOCC2)CC1`, the cell count in test [1] stood at 647. For the same compound, the inhibition in test [1] is -7.3% (inactive); in test [3] it was 27.5% (inactive); in test [7], 12.1% (inactive); in test [8], 15.7% (inactive). Further, the inhibition of aggregation in test [2] is -7% (inactive). The nuclei count in test [2] amounted to 95.7%; in test [3], 94.4%. Also, the fluorescence slope in test [4] is -0.574 (inactive); in test [6], 0.00531 (inactive). In addition, the NADPH fluorescence slope in test [5] is -2.5e-05 (inactive).
On to `Cc1cccc(-n2c(Cc3cc(=O)[nH]c(=O)[nH]3)nnc2SCC(=O)NCc2ccco2)c1`, for which, in test [1], the cell count came to 400. For the same compound, the inhibition was -4% (inactive) in test [1], -15.1% (inactive) in test [3], 12.7% (inactive) in test [7] and 7.93% (inactive) in test [8]. For the same compound, in test [2], the inhibition of aggregation was -21.7% (inactive). Besides, the nuclei count in test [2] was 90%; in test [3], 101%. In addition, the fluorescence slope in test [4] is -0.529 (inactive); in test [6], 0.00455 (inactive). For the same compound, in test [5], the NADPH fluorescence slope was -4.9e-05 (inactive).

For the origin of these results see PubChem BioAssay.
